Legend:
HSC-2 = test: Cytotoxic activity against human HSC2 cells assessed as reduction in cell viability incubated for 48 hrs by MTT assay; assay type: functional; conditions: HSC-2, 48 h
In short: (§1)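 OSCC lines HSC-2, HSC-3, HSC-4 grown in DMEM + 10% heat-inactivated FBS, 37 °C, humidified 5% CO2. Seeded 5 × 10^3 cells/well; after 48 h medium swapped for compound-containing medium (20 mM DMSO stock; top 100 μM, 2-fold serial dilution, three replicate wells). Further 48 h, viable cells by MTT; CC50 read from dose−response curve; at least three independent experiments averaged.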

HSC-4 = test: Cytotoxic activity against human HSC4 cells assessed as reduction in cell viability incubated for 48 hrs by MTT assay; assay type: functional; conditions: HSC-4, 48 h; in short: as §1
[1] = Cytotoxic activity against human HPC cells assessed as reduction in cell viability incubated for 48 hrs by MTT assay; assay type: cell-based
In short: (§2)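 Normal oral cells (gingival fibroblasts, pulp cells, periodontal ligament fibroblasts) from a premolar of a child, used at 8−15 population doublings; DMEM + 10% heat-inactivated FBS, 37 °C, 5% CO2. Seeded 5 × 10^3 cells/well, medium replaced after 48 h with compound (DMSO stock 20 mM; 2-fold dilutions from 100 μM, triplicate wells); 48 h more, MTT viability; CC50 from dose−response curve; mean of ≥3 independent experiments.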

HSC-3 = test: Cytotoxic activity against human HSC3 cells assessed as reduction in cell viability incubated for 48 hrs by MTT assay; assay type: functional; conditions: HSC-3, 48 h; in short: as §1
HL-60 = test: Cytotoxic activity against human HL60 cells assessed as reduction in cell viability incubated for 48 hrs by trypan blue staining based hemocytometry; assay type: functional; conditions: HL-60, 48 h
In short: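 HL-60 cultured in RPMI1640 + 10% heat-inactivated FBS at 37 °C; plated at 3.0 × 10^4 cells/0.1 mL with various compound concentrations (DMSO stock 20 mM). After 48 h, viable cells counted by trypan blue exclusion on a hemocytometer under light microscope; CC50 from dose−response curve, mean of at least three independent experiments.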

[2] = Cytotoxic activity against human HPLF cells assessed as reduction in cell viability incubated for 48 hrs by MTT assay; assay type: cell-based; in short: as §2
[3] = Cytotoxic activity against human HGF cells assessed as reduction in cell viability incubated for 48 hrs by MTT assay; assay type: cell-based; in short: as §2

SMILES | CC50 (HSC-2) [µM] | CC50 (HSC-4) [µM] | CC50 at 48 h [1] [µM] | CC50 (HSC-3) [µM] | CC50 (HL-60) [µM] | CC50 at 48 h [2] [µM] | CC50 at 48 h [3] [µM]
O=C(O[C@@H]1O[C@@H]2COC(=O)c3cc(O)c(O)c(O)c3-c3c(cc(O)c(O)c3O)C(=O)O[C@H]2[C@H](OC(=O)c2cc(O)c(O)c(O)c2)[C@H]1OC(=O)c1cc(O)c(O)c(O)c1Oc1cc(C(=O)O[C@@H]2O[C@@H]3COC(=O)c4cc(O)c(O)c(O)c4-c4c(cc(O)c(O)c4O)C(=O)O[C@H]3[C@H](OC(=O)c3cc(O)c(O)c(O)c3)[C@H]2OC(=O)c2cc(O)c(O)c(O)c2Oc2cc3c(c(O)c2O)Oc2cc(cc(O)c2O)C(=O)O[C@@H]2O[C@@H]4COC(=O)c5cc(O)c(O)c(O)c5-c5c(cc(O)c(O)c5O)C(=O)O[C@H]4[C@H](OC(=O)c4cc(O)c(O)c(O)c4)[C@H]2OC3=O)cc(O)c1O)c1cc(O)c(O)c(O)c1 | 18.8 | 34.3 | 85 | 25.5 | 16.4 | 98.6 | 87.7
O=C(O[C@H]1[C@@H]2OC(=O)c3cc(O)c(O)c(O)c3-c3c(cc(O)c(O)c3O)C(=O)OC[C@H]2OC(O)[C@@H]1O)c1cc(O)c(O)c(O)c1 (some centres undefined) | 5.82 | 34.4 | > 100 | 23.3 | 30.5 | > 100 | > 100
O=C(O[C@@H]1O[C@@H]2COC(=O)c3cc(O)c(O)c(O)c3-c3c(cc(O)c(O)c3O)C(=O)O[C@H]2[C@H](OC(=O)c2cc(O)c(O)c(O)c2)[C@H]1OC(=O)c1cc(O)c(O)c(O)c1)c1cc(O)c(O)c(Oc2c(C(=O)O[C@H]3[C@H](OC(=O)c4cc(O)c(O)c(Oc5c(C(=O)O[C@H]6C(O)O[C@@H]7COC(=O)c8cc(O)c(O)c(O)c8-c8c(cc(O)c(O)c8O)C(=O)O[C@H]7[C@@H]6OC(=O)c6cc(O)c(O)c(O)c6)cc(O)c(O)c5O)c4)O[C@@H]4COC(=O)c5cc(O)c(O)c(O)c5-c5c(cc(O)c(O)c5O)C(=O)O[C@H]4[C@@H]3OC(=O)c3cc(O)c(O)c(O)c3)cc(O)c(O)c2O)c1 (some centres undefined) | 23.2 | 33.9 | 86 | 21.2 | 6.48 | 88.3 | 88
O=C(O[C@@H]1O[C@@H]2COC(=O)c3cc(O)c(O)c(O)c3-c3c(cc(O)c(O)c3O)C(=O)O[C@H]2[C@H](OC(=O)c2cc(O)c(O)c(O)c2)[C@H]1OC(=O)c1cc(O)c(O)c(O)c1)c1cc(O)c(O)c(Oc2c(C(=O)O[C@@H]3[C@@H](OC(=O)c4cc(O)c(O)c(O)c4)[C@@H]4OC(=O)c5cc(O)c(O)c(O)c5-c5c(cc(O)c(O)c5O)C(=O)OC[C@H]4O[C@H]3O)cc(O)c(O)c2O)c1 | 17.7 | 37.9 | 86.6 | 32.6 | 19.5 | > 100 | 92
O=C(O[C@@H]1O[C@@H]2COC(=O)c3cc(O)c(O)c(O)c3-c3c(cc(O)c(O)c3O)C(=O)O[C@H]2[C@H](OC(=O)c2cc(O)c(O)c(O)c2)[C@H]1OC(=O)c1cc(O)c(O)c(O)c1)c1cc(O)c(Oc2c(C(=O)O[C@H]3[C@H](OC(=O)c4cc(O)c(O)c(O)c4)O[C@@H]4COC(=O)c5cc(O)c(O)c(O)c5-c5c(cc(O)c(O)c5O)C(=O)O[C@H]4[C@@H]3OC(=O)c3cc(O)c(O)c(O)c3)cc(O)c(O)c2O)c(O)c1 | 16.3 | 27.7 | 89 | 29.4 | 29.7 | > 100 | 95.3
O=C(O[C@@H]1O[C@@H]2COC(=O)c3cc(O)c(O)c(O)c3-c3c(cc(O)c(O)c3O)C(=O)O[C@H]2[C@H](OC(=O)c2cc(O)c(O)c(O)c2)[C@H]1O)c1cc(O)c(O)c(O)c1 | 14.1 | 38 | > 100 | 28 | 39.9 | > 100 | > 100
O=C(O[C@H]1[C@@H]2OC(=O)c3cc(O)c(O)c(O)c3-c3c(cc(O)c(O)c3O)C(=O)OC[C@H]2OC(O)[C@@H]1OC(=O)c1cc(O)c(O)c(O)c1)c1cc(O)c(O)c(O)c1 (some centres undefined) | 14.6 | 45.7 | 64 | 19.5 | 46.7 | > 100 | > 100

Reference: ChEMBL document CHEMBL4477168, “Hydrolyzable Tannins of Tamaricaceous Plants. 7.1 Structures and Cytotoxic Properties of Oligomeric Ellagitannins from Leaves of Tamarix nilotica and Cultured Tissues of Tamarix tetrandra” (J Nat Prod, 2016)
